Active and inactive are the calls of the source.
Tests used:
[1] = Selectivity ratio, ratio of IC50 for displacement of fluorescent tracer 4-(4-(1-(4-(1-(6-(3-carboxylato-4-(3-iminio-3H-xanthen-9-yl)benzamido)hexyl)-4,5-dihydro-1H-pyrrol-3-yl)butyl)piperidin-1-ium-4-yl)phenyl)-7-(4-(trifluoromethyl)phenyl)-2-naphthoate from mouse P2Y14R stably expressed in human HEK293 cells to IC50 for displacement of fluorescent tracer 4-(4-(1-(4-(1-(6-(3-carboxylato-4-(3-iminio-3H-xanthen-9-yl)benzamido)hexyl)-4,5-dihydro-1H-pyrrol-3-yl)butyl)piperidin-1-ium-4-yl)phenyl)-7-(4-(trifluoromethyl)phenyl)-2-naphthoate from human P2Y14R stably expressed in CHO cells; type: cell-based
P2Y purinoceptor 14 [2] = target: T1, P2Y purinoceptor 14 (Mus musculus, UniProt Q9ESG6); test: Displacement of fluorescent tracer 4-(4-(1-(4-(1-(6-(3-carboxylato-4-(3-iminio-3H-xanthen-9-yl)benzamido)hexyl)-4,5-dihydro-1H-pyrrol-3-yl)butyl)piperidin-1-ium-4-yl)phenyl)-7-(4-(trifluoromethyl)phenyl)-2-naphthoate from mouse P2Y14R stably expressed in human HEK293 cells by flow cytometry; type: cell-based
T1 sequence (Q9ESG6 whole entry): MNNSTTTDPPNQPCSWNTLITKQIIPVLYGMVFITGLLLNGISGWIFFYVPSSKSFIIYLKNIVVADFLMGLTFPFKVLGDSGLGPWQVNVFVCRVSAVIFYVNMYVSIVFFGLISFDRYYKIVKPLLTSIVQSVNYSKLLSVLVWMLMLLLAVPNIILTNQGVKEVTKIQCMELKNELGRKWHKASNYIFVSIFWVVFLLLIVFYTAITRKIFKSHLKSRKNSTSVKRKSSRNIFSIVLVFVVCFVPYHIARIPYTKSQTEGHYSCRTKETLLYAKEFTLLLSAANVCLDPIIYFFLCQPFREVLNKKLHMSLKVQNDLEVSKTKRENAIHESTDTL
Method in brief: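 Whole-cell competitive binding: CHO cells expressing hP2Y14R (or HEK-293 cells expressing mP2Y14R) incubated with AlexaFluor488-labelled antagonist tracer at 20 nM. […] Ki derived by dividing IC50 by 1.72.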

Mus musculus [3] = test: Antiallodynic activity in CCI surgery neuropathic pain Hsd:ICR mouse model assessed as reversal of mechano-allodynia by measuring paw withdrawal threshold at 10 micromol/kg,ip and measured upto 5 days by von frey test; type: functional, organism-based; settings: dose 10.0 µmol/kg, time <= 5.0 day
Method in brief: (§1)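 CCI neuropathic pain in adult male Hsd:ICR (CD-1) mice (20–30 g). Single i.p. injection on day 7 after sciatic nerve constriction, at peak pain. Vehicle 10% (Kolliphor HS 15:DMSO 5:95) in saline, 0.2 mL. Paw withdrawal threshold by von Frey filaments on ipsilateral and contralateral hindpaws. Mean ± SD; two-way ANOVA with Dunnett's test versus day 0 and day 7.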

Histamine H1 receptor = Histamine H1 receptor (Homo sapiens, UniProt P35367); test: Displacement of [3H]-Pyrilamine from human histamine H1 receptor assessed as inhibition constant by radioligand displacement assay
Histamine H1 receptor, sequence (P35367 whole entry): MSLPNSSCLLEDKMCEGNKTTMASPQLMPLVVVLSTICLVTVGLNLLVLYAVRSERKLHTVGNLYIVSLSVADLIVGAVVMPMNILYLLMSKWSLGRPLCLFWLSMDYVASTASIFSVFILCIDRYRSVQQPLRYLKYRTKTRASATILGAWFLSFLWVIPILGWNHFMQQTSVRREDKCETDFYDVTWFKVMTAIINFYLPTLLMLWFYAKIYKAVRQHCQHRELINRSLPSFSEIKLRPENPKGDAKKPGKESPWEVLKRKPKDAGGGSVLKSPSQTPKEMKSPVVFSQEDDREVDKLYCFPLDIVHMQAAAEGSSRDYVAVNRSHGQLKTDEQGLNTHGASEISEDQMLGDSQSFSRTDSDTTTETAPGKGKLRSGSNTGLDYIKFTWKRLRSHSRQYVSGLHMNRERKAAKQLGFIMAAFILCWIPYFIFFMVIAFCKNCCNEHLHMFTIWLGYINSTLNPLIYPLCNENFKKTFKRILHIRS

[4] = target: 5-hydroxytryptamine receptor 1B (Homo sapiens, UniProt P28222); test: Displacement of [3H]-5-CT from human 5-HT1B receptor assessed as inhibition constant by radioligand displacement assay
5-hydroxytryptamine receptor 1B, sequence (P28222 whole entry): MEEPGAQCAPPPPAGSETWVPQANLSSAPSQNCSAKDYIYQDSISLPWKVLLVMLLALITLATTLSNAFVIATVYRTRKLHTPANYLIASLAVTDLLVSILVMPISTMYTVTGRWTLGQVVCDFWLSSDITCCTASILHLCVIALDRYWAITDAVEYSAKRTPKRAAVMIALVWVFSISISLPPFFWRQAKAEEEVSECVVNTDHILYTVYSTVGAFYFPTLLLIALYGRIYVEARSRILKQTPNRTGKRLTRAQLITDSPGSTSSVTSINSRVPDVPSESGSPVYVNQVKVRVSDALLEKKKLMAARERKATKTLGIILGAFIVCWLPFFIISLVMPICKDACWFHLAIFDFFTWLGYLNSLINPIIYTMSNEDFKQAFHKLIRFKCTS

Mus musculus [5] = test: Antiallodynic activity in CCI surgery neuropathic pain Hsd:ICR mouse model assessed as reversal of mechano-allodynia by measuring paw withdrawal threshold at 10 micromol/kg,po and measured upto 6 hrs by von frey test; type: functional, organism-based; settings: dose 10.0 µmol/kg
Method in brief: (§2)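 CCI neuropathic pain in adult male CD-1 mice. Single oral gavage dose of 10 μmol/kg on day 7 post-surgery. Vehicle 5% DMSO + 10% (Kolliphor HS 15:DMSO 5:95) in 0.5% methylcellulose, 0.2 mL. Von Frey paw withdrawal threshold on both hindpaws. Mean ± SD; two-way ANOVA with Dunnett's test.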

P2Y purinoceptor 14 [6] = target: T2, P2Y purinoceptor 14 (Homo sapiens, UniProt Q15391); test: Displacement of fluorescent tracer 4-(4-(1-(4-(1-(6-(3-carboxylato-4-(3-iminio-3H-xanthen-9-yl)benzamido)hexyl)-4,5-dihydro-1H-pyrrol-3-yl)butyl)piperidin-1-ium-4-yl)phenyl)-7-(4-(trifluoromethyl)phenyl)-2-naphthoate from human P2Y14R stably expressed in CHO cells assessed as inhibition constant by flow cytometry; type: cell-based
T2 sequence (Q15391 whole entry): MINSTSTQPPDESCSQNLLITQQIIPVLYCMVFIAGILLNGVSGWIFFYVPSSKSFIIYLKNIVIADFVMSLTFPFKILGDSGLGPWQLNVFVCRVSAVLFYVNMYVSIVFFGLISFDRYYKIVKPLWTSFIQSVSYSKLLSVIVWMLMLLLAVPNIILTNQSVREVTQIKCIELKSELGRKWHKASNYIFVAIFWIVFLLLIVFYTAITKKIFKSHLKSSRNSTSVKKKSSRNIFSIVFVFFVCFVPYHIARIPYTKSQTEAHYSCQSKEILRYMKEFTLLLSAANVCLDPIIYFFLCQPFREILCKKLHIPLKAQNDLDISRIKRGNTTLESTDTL
Method in brief: (§3)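 Whole-cell competitive binding: CHO cells expressing hP2Y14R (or HEK-293 cells expressing mP2Y14R) incubated with AlexaFluor488-labelled antagonist tracer at 20 nM.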

[7] = target: Beta-3 adrenergic receptor (Homo sapiens, UniProt P13945); test: Displacement of [125I]-Pindolol from human adrenergic beta3 receptor assessed as inhibition constant by radioligand displacement assay
Beta-3 adrenergic receptor, sequence (P13945 whole entry): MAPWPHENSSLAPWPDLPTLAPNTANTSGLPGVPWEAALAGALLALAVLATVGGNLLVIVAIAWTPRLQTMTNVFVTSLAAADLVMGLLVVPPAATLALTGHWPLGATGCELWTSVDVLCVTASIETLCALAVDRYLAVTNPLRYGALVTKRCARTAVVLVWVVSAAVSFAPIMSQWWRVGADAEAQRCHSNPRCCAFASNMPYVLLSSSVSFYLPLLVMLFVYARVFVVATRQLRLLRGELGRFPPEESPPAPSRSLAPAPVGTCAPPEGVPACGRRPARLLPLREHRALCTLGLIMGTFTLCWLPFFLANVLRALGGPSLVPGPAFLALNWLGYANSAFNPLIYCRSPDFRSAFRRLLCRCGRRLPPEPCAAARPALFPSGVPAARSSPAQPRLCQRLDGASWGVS

[8] = Lipophilicity, log D of compound at pH 7.4 incubated for 20 hrs by HPLC analysis; type: physicochemical; settings: buffer
[9] = target: Sigma non-opioid intracellular receptor 1 (Homo sapiens, UniProt Q99720); test: Displacement of [3H]-Pentazocine from human sigma 1 receptor assessed as inhibition constant by radioligand displacement assay
Sigma non-opioid intracellular receptor 1, sequence (Q99720 whole entry): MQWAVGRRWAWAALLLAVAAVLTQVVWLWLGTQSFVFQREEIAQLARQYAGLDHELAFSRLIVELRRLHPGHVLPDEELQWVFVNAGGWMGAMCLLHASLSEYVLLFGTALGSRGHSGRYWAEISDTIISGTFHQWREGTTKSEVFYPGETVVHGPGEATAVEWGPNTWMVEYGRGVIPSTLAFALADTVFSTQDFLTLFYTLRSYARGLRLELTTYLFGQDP

[10] = target: Sigma intracellular receptor 2 (Homo sapiens, UniProt Q5BJF2); test: Displacement of [3H]-DTG from human sigma 2 receptor assessed as inhibition constant by radioligand displacement assay
Sigma intracellular receptor 2, sequence (Q5BJF2 whole entry): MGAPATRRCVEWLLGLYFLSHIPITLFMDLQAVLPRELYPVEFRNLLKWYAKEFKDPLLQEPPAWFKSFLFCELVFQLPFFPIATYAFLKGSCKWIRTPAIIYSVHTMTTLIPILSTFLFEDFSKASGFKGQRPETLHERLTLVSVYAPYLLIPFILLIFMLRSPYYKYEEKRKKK

Mus musculus [11] = test: Antiallodynic activity in CCI surgery neuropathic pain Hsd:ICR mouse model assessed as reversal of mechano-allodynia by measuring paw withdrawal threshold at 10 micromol/kg,po and measured at 1 hrs by von frey test; type: functional, organism-based; settings: dose 10.0 µmol/kg; method in brief: as §2
[12] = Stability in mouse plasma assessed as half life at 1 uM and measured at 120 mins by LC-MS/MS analysis; type: ADME, cell-free
[13] = Stability in human plasma assessed as half life at 1 uM and measured at 120 mins by LC-MS/MS analysis; type: ADME, cell-free
[14] = target: T3, Alpha-2A adrenergic receptor (Homo sapiens, UniProt P08913); test: Displacement of [3H]-Rauwolscine from human adrenergic alpha2A receptor assessed as inhibition constant by radioligand displacement assay
T3 sequence (P08913 whole entry): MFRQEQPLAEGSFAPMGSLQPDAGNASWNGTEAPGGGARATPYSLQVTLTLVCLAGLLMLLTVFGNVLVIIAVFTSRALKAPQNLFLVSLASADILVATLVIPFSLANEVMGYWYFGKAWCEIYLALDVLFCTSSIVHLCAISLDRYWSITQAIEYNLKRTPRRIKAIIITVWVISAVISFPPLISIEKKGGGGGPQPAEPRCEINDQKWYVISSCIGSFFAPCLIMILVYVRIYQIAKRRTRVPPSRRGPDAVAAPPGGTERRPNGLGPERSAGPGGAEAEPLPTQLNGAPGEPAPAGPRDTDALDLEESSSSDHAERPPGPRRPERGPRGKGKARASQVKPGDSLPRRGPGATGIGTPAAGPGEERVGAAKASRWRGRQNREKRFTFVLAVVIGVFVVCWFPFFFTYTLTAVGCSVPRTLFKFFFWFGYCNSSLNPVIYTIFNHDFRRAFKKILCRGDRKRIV

[15] = target: T4, Alpha-1B adrenergic receptor (Homo sapiens, UniProt P35368); test: Displacement of [3H]-Prazosin from human adrenergic alpha1B receptor assessed as inhibition constant by radioligand displacement assay
T4 sequence (P35368 whole entry): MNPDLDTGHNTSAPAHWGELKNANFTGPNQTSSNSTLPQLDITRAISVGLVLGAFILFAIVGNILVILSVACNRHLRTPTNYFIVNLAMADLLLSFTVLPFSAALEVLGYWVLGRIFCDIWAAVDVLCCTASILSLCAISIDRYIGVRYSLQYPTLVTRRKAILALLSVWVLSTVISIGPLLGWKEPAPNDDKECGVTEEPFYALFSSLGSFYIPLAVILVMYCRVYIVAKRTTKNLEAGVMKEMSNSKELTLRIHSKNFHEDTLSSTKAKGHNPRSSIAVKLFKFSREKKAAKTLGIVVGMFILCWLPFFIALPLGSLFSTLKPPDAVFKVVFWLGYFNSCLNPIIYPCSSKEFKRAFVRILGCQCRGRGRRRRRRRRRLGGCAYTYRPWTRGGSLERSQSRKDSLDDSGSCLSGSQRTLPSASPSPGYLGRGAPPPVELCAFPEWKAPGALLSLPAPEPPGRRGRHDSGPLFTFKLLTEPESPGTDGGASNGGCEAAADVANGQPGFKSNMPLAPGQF

Mus musculus [16] = test: Antiallodynic activity in CCI surgery neuropathic pain Hsd:ICR mouse model assessed as reversal of mechano-allodynia by measuring paw withdrawal threshold at 10 micromol/kg,ip and measured at 3 hrs by von frey test; type: functional, organism-based; settings: dose 10.0 µmol/kg; method in brief: as §1
[17] = target: T5, P2Y purinoceptor 14 (Homo sapiens) (UniProt Q15391); test: Displacement of fluorescent tracer 4-(4-(1-(4-(1-(6-(3-carboxylato-4-(3-iminio-3H-xanthen-9-yl)benzamido)hexyl)-4,5-dihydro-1H-pyrrol-3-yl)butyl)piperidin-1-ium-4-yl)phenyl)-7-(4-(trifluoromethyl)phenyl)-2-naphthoate from human P2Y14R stably expressed in CHO cells upto 100 uM by flow cytometry; type: cell-based
T5 sequence (whole entry): T2 sequence (Q15391 whole entry)

[18] = target: T6, Muscarinic acetylcholine receptor M5 (Homo sapiens, UniProt P08912); test: Displacement of […] from human muscarinic M5 receptor assessed as inhibition constant by radioligand displacement assay
T6 sequence (P08912 whole entry): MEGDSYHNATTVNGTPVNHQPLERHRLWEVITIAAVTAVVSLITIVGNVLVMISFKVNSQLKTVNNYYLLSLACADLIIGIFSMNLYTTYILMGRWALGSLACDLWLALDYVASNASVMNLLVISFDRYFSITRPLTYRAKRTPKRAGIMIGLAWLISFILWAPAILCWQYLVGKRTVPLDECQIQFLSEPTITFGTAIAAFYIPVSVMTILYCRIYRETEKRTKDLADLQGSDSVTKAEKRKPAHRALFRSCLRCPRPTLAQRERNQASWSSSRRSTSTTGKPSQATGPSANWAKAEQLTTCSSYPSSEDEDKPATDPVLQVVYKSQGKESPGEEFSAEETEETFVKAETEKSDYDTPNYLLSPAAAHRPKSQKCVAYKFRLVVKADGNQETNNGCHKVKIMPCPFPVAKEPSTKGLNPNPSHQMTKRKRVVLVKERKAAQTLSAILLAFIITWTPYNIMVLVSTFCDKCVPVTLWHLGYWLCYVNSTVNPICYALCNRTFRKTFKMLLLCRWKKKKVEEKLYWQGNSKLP

P2Y purinoceptor 14 [19] = target: T2, P2Y purinoceptor 14; test: Displacement of fluorescent tracer 4-(4-(1-(4-(1-(6-(3-carboxylato-4-(3-iminio-3H-xanthen-9-yl)benzamido)hexyl)-4,5-dihydro-1H-pyrrol-3-yl)butyl)piperidin-1-ium-4-yl)phenyl)-7-(4-(trifluoromethyl)phenyl)-2-naphthoate from human P2Y14R stably expressed in CHO cells by flow cytometry; type: cell-based; method in brief: as §3
[20] = target: T5, P2Y purinoceptor 14 (Homo sapiens); test: Binding affinity to human P2Y14R stably expressed in CHO cells at 2 to 20000 nM by flow cytometry; type: cell-based; settings: dose 2-20000 nM
Method in brief: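 Whole CHO cells expressing hP2Y14R. Binding of an AlexaFluor-free JaneliaFluor 646 tracer conjugate was tested at final concentrations of 2, 100, 500 and 20,000 nM, under conditions similar to the AlexaFluor488 tracer assay (20 nM). Specific binding was read by flow cytometry.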

[21] = Antagonist activity at chimpanzee P2Y14R stably expressed in human HEK cells assessed as inhibition of UDP-glucose induced Ca2+ signaling incubated for 20 mins by FLIPR analysis; type: cell-based; settings: Pan troglodytes, HEK293, 20 min

O=C(O)c1cc(-c2ccc(C3CCCNCC3)cc2)c2ccc(-c3ccc(C(F)(F)F)cc3)cc2c1 (racemic)
Ratio IC50 [1]: 2.68 | IC50 (P2Y purinoceptor 14 [2]): 0.0257 µM | Activity (Mus musculus [3]): Active | Ki (Histamine H1 receptor): 2.8 µM | Ki [4]: 4.5 µM | Activity (Mus musculus [5]): Active | Ki (P2Y purinoceptor 14 [6]): 0.00557 µM | Ki [7]: 6.6 µM | logD at 20 h [8]: 2.1 | Ki [9]: 0.89 µM | Ki [10]: 2.8 µM

O=C(O)c1cc(-c2ccc(C3CCNCC3)cc2)c2ccc(-c3ccc(C(F)(F)F)cc3)cc2c1 [PPTN]
Activity (Mus musculus [11]): Active | half-life at 1 µM [12]: 1.5 min | half-life at 1 µM [13]: > 720 min

O=C(O)c1cc(-c2ccc(C3(O)C[C@H]4CNC[C@@H]4C3)cc2)c2ccc(-c3ccc(C(F)(F)F)cc3)cc2c1 (racemic)
Ki [14]: 5.7 µM | Ratio IC50 [1]: 0.715 | IC50 (P2Y purinoceptor 14 [2]): 0.00678 µM | Ki [15]: 6.4 µM | Activity (Mus musculus [3]): Active | Activity (Mus musculus [16]): Active | Ki [4]: 5.4 µM | Activity (Mus musculus [5]): Active | Ki (P2Y purinoceptor 14 [6]): 0.00551 µM | logD at 20 h [8]: 1.1

O=C(Cc1ccc(C(F)(F)F)cc1)Nc1cccc(-c2nc3cc(Cl)ccc3o2)c1
Activity [17]: inactive

O=C(O)c1cc(-c2ccc(C3=CC4(CNC4)C3)cc2)c2ccc(-c3ccc(C(F)(F)F)cc3)cc2c1
Ratio IC50 [1]: 1.64 | IC50 (P2Y purinoceptor 14 [2]): 0.0159 µM | Ki [15]: 7.3 µM | Ki (Histamine H1 receptor): 5.6 µM | Ki [4]: 6.7 µM | Ki (P2Y purinoceptor 14 [6]): 0.00563 µM | Ki [7]: 6.8 µM | logD at 20 h [8]: 1.9 | Ki [18]: 5 µM | Ki [10]: 2.2 µM

C[Si]1(C)C2=CC(=[N+]3CCC3)C=CC2=C(c2cc(C(=O)NCCCCCCn3cc(CCCCN4CCC(c5ccc(-c6cc(C(=O)O)cc7cc(-c8ccc(C(F)(F)F)cc8)ccc67)cc5)CC4)nn3)ccc2C(=O)[O-])c2ccc(N3CCC3)cc21
IC50 (P2Y purinoceptor 14 [19]): 25.9 µM | Activity [20]: inactive | Ki (P2Y purinoceptor 14 [6]): 9.24 µM

O=C(O)c1cc(-c2ccc(C3(O)CCNCC3)cc2)c2ccc(-c3ccc(C(F)(F)F)cc3)cc2c1
IC50 [21]: 0.0063 µM

From ChEMBL document CHEMBL5331128, “Alicyclic Ring Size Variation of 4-Phenyl-2-naphthoic Acid Derivatives as P2Y14 Receptor Antagonists” (J Med Chem, 2023)
